Assay [1] deals with 26S proteasome (Homo sapiens) (UniProt Q99460+P49721+P20618+P28074+P28062+P28065+P28072+O00487+P25786+P25787+P25788+P25789+P28066+P60900+O14818+Q8TAA3+P40306+A5LHX3+P49720+P28070+Q99436+Q16186+P35998+P62191+P43686+P62333+P17980+P62195+Q13200+O43242+O00232+O00231+Q15008+P51665+Q9UNM6+P55036+P48556+P60896). Description: Inhibition of chymotrypsin-like enzyme activity of purified human 20S proteasome using Suc-Leu-Leu-Val-Tyr-AMC as substrate at 1 ug/ml by fluorescence method. In kind it is protein-complex assay. In outline:
(§1)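 Purified human 20S proteasome preincubated with compound for 15 min. Fluorogenic substrate Suc-Leu-Leu-Val-Tyr-AMC (50 µM) then added to read chymotrypsin-like activity.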

Assay [2] in a line: Cytotoxic activity against human NCI-H929 cells after 72 hrs by MTS assay. It is filed as functional, cell-based. As to conditions: NCI-H929, 72 h. The method in brief: (§2)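 100 µL cell suspension (10⁴ cells/well) seeded in 96-well plates; compound exposure 72 h, then MTS at 0.5 mg/mL final for 2–4 h. Absorbance read at 490 nm with 690 nm background subtraction. Growth inhibitory ratio = (A_control − A_sample)/A_control.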
(In general: Tetrazolium assays rely on reduction of a dye to a coloured formazan, in cell work by metabolically active cells.)

The test system of assay [3] is RPMI-8226. The experiment in a line: Cytotoxic activity against human RPMI8226 cells after 72 hrs by MTS assay. In kind it is functional, cell-based. To be noted: RPMI-8226, 72 h. The method in brief: as §2
For a further assay, the target named is 26S proteasome. The experiment in a line: Inhibition of chymotrypsin-like enzyme activity of purified human 20S proteasome using Suc-Leu-Leu-Val-Tyr-AMC as substrate by fluorescence method. In kind it is protein-complex assay. In outline: as §1
In assay [4] the test system is RPMI-8226. Description: Induction of apoptosis human RPMI8226 cells assessed as accumulation of poly-ubiquitin at 100 nM after 12 hrs by Western blot analysis. In kind it is functional, cell-based. The method in brief:
(§3)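 RPMI 8226 cells in 6-well plates exposed to compounds for 12 h; DMSO as vehicle control. Cells rinsed twice in ice-cold PBS and lysed in 1× SDS loading buffer. Lysates run on 10% SDS–PAGE and transferred to PVDF. Blocked 1 h in 5% milk, primary antibodies 2 h, secondary 1 h, ECL detection. Probed for poly-ubiquitin, PARP, cleaved PARP, β-actin.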

In assay [5] the test system is RPMI-8226. Description: Induction of apoptosis human RPMI8226 cells assessed as PARP cleavage at 100 nM after 12 hrs by Western blot analysis. In kind it is functional, cell-based. In outline: as §3
Background: In western blotting, separated proteins are transferred to a membrane and probed.

Activity calls are given as the source filed them. The rule behind the calls is not given here.

A word on the inhibition: it is the relative decrease from the control value, in per cent. A low value points to a response near the control. `CC(C)C[C@H](NC(=O)[C@H](Cc1ccccc1)NC(=O)CC(NC(=O)c1ccco1)c1ccccc1)C(=O)[C@@]1(C)CO1` (some centres undefined) displayed an inhibition in assay [1] of 42.3%.

In assay [1], `CC(C)C[C@H](NC(=O)[C@H](Cc1ccccc1)NC(=O)C[C@H](NC(=O)c1ccc2ccccc2c1)c1ccccc1)C(=O)[C@@]1(C)CO1` displayed an inhibition of 11.8%.

Broadly, the IC50 is the concentration needed to halve the response being measured. For `CC(C)C[C@H](NC(=O)[C@H](Cc1ccccc1)NC(=O)CC(NC(=O)c1ccc(F)cc1)c1ccccc1)C(=O)[C@@]1(C)CO1` (some centres undefined), the IC50 in assay [2] was 2370 nM; in the assay with RPMI-8226 [3] it was 1550 nM; on 26S proteasome, 380 nM. This compound yielded an inhibition in assay [1] of 87.7%.

With `CC(C)C[C@H](NC(=O)c1ccccc1)C(=O)NC(CC(=O)N[C@@H](Cc1ccccc1)C(=O)[C@@]1(C)CO1)c1ccccc1` (some centres undefined), the inhibition in assay [1] worked out at 1.56%.

For `CC(C)C[C@H](NC(=O)[C@H](Cc1ccccc1)NC(=O)CC(NC(=O)c1ccc(C(F)(F)F)cc1)c1ccccc1)C(=O)[C@@]1(C)CO1` (some centres undefined), the IC50 was determined as 960 nM in assay [2], 320 nM in the assay with RPMI-8226 [3] and 220 nM on 26S proteasome. Besides, the inhibition in assay [1] was 76%.

`COc1ccc(C(=O)N[C@@H](Cc2ccccc2)C(=O)NC(CC(=O)N[C@@H](CC(C)C)C(=O)[C@@]2(C)CO2)c2ccccc2)cc1` (some centres undefined): the result in the assay with RPMI-8226 [4] and in the assay on RPMI-8226 [5] was inactive. Besides, the inhibition in assay [1] stood at 0.3%.

As for `CC(C)C[C@H](NC(=O)[C@H](CCc1ccccc1)NC(=O)CN1CCOCC1)C(=O)N[C@@H](Cc1ccccc1)C(=O)N[C@@H](CC(C)C)C(=O)[C@@]1(C)CO1` [CARFILZOMIB], the figures for the 50% inhibitory concentration (IC50) (in assay [2]; in the assay with RPMI-8226 [3]) were 21.3 nM and 13.2 nM, respectively.

On to `CC(C)C[C@H](NC(=O)[C@H](Cc1ccccc1)NC(=O)CC(NC(=O)c1ccc(C#N)cc1)c1ccccc1)C(=O)[C@@]1(C)CO1` (some centres undefined), for which the IC50 was found to be 610 nM in assay [2], 410 nM in the assay with RPMI-8226 [3] and 360 nM against 26S proteasome. Moreover, the inhibition in assay [1] is 72%.

Turning to `CC(C)C[C@H](NC(=O)[C@H](Cc1ccccc1)NC(=O)CC(NC(=O)c1ccccc1)c1ccccc1)C(=O)[C@@]1(C)CO1` (some centres undefined), the IC50 in assay [2] stood at 2690 nM; with RPMI-8226 [3], 1680 nM; on 26S proteasome, 440 nM. In assay [1], this compound gave an inhibition of 88.5%.

Take `CC(C)C[C@H](NC(=O)[C@H](Cc1ccccc1)NC(=O)CC(NC(=O)C1CCOCC1)c1ccccc1)C(=O)[C@@]1(C)CO1` (some centres undefined): the inhibition in assay [1] amounted to 69.5%. Half-maximal inhibition at 26S proteasome (IC50) was put at 630 nM.

In turn, `COc1ccc(C(=O)N[C@@H](CC(C)C)C(=O)NC(CC(=O)N[C@@H](CC(C)C)C(=O)[C@@]2(C)CO2)c2ccccc2)cc1` (some centres undefined) showed an inhibition in assay [1] of 0.56%.

For `CC(C)C[C@H](NC(=O)[C@H](Cc1ccccc1)NC(=O)c1cnccn1)B(O)O` [BORTEZOMIB], the results for the IC50 (in assay [2]; in the assay on RPMI-8226 [3]) were 10.8 nM and 7.96 nM, respectively.

Take `CC(C)C[C@H](NC(=O)[C@H](Cc1ccccc1)NC(=O)CC(NC(=O)CN1CCOCC1)c1ccccc1)C(=O)[C@@]1(C)CO1` (some centres undefined): the inhibition in assay [1] was determined as 40%.

In the case of `COc1ccc(C(=O)N[C@@H](CC(C)C)C(=O)NC(CC(=O)N[C@@H](Cc2ccccc2)C(=O)[C@@]2(C)CO2)c2ccccc2)cc1` (some centres undefined), in assay [1], the inhibition was determined as 0.39%.

`CC(C)C[C@H](NC(=O)CC(NC(=O)[C@H](Cc1ccccc1)NC(=O)c1cnccn1)c1ccccc1)C(=O)[C@@]1(C)CO1` (some centres undefined) registered an inhibition in assay [1] of 1.51%.

As for `CC(C)C[C@H](NC(=O)[C@H](Cc1ccccc1)NC(=O)CC(NC(=O)c1cccs1)c1ccccc1)C(=O)[C@@]1(C)CO1` (some centres undefined), the inhibition in assay [1] turned out to be 62.5%. Also, the IC50 on 26S proteasome came out at 950 nM.

As for `CC(C)C[C@H](NC(=O)[C@H](Cc1ccccc1)NC(=O)C[C@H](NC(=O)c1ccc(C(F)(F)F)cc1)c1ccccc1)C(=O)[C@@]1(C)CO1`, the inhibition in assay [1] was found to be 25.6%.

For the compound `CC(C)C[C@H](NC(=O)[C@H](Cc1ccccc1)NC(=O)C[C@@H](NC(=O)c1ccc(C(F)(F)F)cc1)c1ccccc1)C(=O)[C@@]1(C)CO1`, the IC50 in assay [2] stood at 230 nM; with RPMI-8226 [3] it was 340 nM; on 26S proteasome, 170 nM. The inhibition in assay [1] turned out to be 84.4%.

In assay [1], `CC(C)C[C@H](NC(=O)c1cnccn1)C(=O)NC(CC(=O)N[C@@H](CC(C)C)C(=O)[C@@]1(C)CO1)c1ccccc1` (some centres undefined) displayed an inhibition of 9.01%.

Regarding `CC(C)C[C@H](NC(=O)[C@H](Cc1ccccc1)NC(=O)C[C@@H](NC(=O)c1ccc2ccccc2c1)c1ccccc1)C(=O)[C@@]1(C)CO1`, the outcome with RPMI-8226 [4] and in the assay on RPMI-8226 [5] was Active. The values for the IC50 (in assay [2]; with RPMI-8226 [3]; at 26S proteasome) were 170 nM, 230 nM and 110 nM, respectively. The compound also returned an inhibition in assay [1] of 86.1%.

In the case of `CC(C)C[C@H](NC(=O)CC(NC(=O)[C@H](Cc1ccccc1)NC(=O)c1ccc(F)cc1)c1ccccc1)C(=O)[C@@]1(C)CO1` (some centres undefined), the inhibition in assay [1] was found to be 0.37%.

For the compound `COc1ccc(C(=O)NC(CC(=O)N[C@@H](Cc2ccccc2)C(=O)N[C@@H](CC(C)C)C(=O)[C@@]2(C)CO2)c2ccccc2)cc1` (some centres undefined), the figures for the IC50 (in assay [2]; in the assay on RPMI-8226 [3]; at 26S proteasome) were 1350 nM, 1160 nM and 340 nM, respectively. Also, the inhibition in assay [1] is 84.1%.

Compound `CC(C)C[C@H](NC(=O)c1ccc(F)cc1)C(=O)NC(CC(=O)N[C@@H](Cc1ccccc1)C(=O)[C@@]1(C)CO1)c1ccccc1` (some centres undefined) yielded an inhibition in assay [1] of 1.43%.

`CC(C)C[C@H](NC(=O)CC(NC(=O)[C@H](Cc1ccccc1)NC(=O)c1ccccc1)c1ccccc1)C(=O)[C@@]1(C)CO1` (some centres undefined) showed an inhibition in assay [1] of 0.3%.

In assay [1], `CC(C)C[C@H](NC(=O)c1cccnc1)C(=O)NC(CC(=O)N[C@@H](CC(C)C)C(=O)[C@@]1(C)CO1)c1ccccc1` (some centres undefined) showed an inhibition of 0.84%.

As for `CC(C)C[C@H](NC(=O)c1ccccc1)C(=O)NC(CC(=O)N[C@@H](CC(C)C)C(=O)[C@@]1(C)CO1)c1ccccc1` (some centres undefined), in assay [1], the inhibition was found to be 6.42%.

In turn, `CC(C)C[C@H](NC(=O)[C@H](Cc1ccccc1)NC(=O)CC(NC(=O)c1ccc(-c2ccccc2)cc1)c1ccccc1)C(=O)[C@@]1(C)CO1` (some centres undefined) displayed an inhibition in assay [1] of 47.3%.

In assay [1], `CC(C)C[C@H](NC(=O)c1cccnc1)C(=O)NC(CC(=O)N[C@@H](Cc1ccccc1)C(=O)[C@@]1(C)CO1)c1ccccc1` (some centres undefined) returned an inhibition of 3.16%.

The compound `CC(C)C[C@H](NC(=O)c1cnccn1)C(=O)NC(CC(=O)N[C@@H](Cc1ccccc1)C(=O)[C@@]1(C)CO1)c1ccccc1` (some centres undefined) came in with an inhibition in assay [1] of 8.7%.

On to `CC(C)C[C@H](NC(=O)CC(NC(=O)[C@H](Cc1ccccc1)NC(=O)c1cccnc1)c1ccccc1)C(=O)[C@@]1(C)CO1` (some centres undefined), for which, in assay [1], the inhibition amounted to 0.48%.

With `CC(C)C[C@H](NC(=O)[C@H](Cc1ccccc1)NC(=O)CC(NC(=O)c1ccc2ccccc2c1)c1ccccc1)C(=O)[C@@]1(C)CO1` (some centres undefined), the figures for the IC50 (in assay [2]; with RPMI-8226 [3]; against 26S proteasome) were 700 nM, 420 nM and 190 nM, respectively. The compound further showed an inhibition in assay [1] of 74.8%.

In assay [1], `CC(C)C[C@H](NC(=O)c1ccc(F)cc1)C(=O)NC(CC(=O)N[C@@H](CC(C)C)C(=O)[C@@]1(C)CO1)c1ccccc1` (some centres undefined) came in with an inhibition of 5.46%.

Regarding `CC(C)C[C@H](NC(=O)[C@H](Cc1ccccc1)NC(=O)CC(NC(=O)c1cnccn1)c1ccccc1)C(=O)[C@@]1(C)CO1` (some centres undefined), the inhibition in assay [1] came out at 48.6%.

In the case of `CC(C)C[C@H](NC(=O)[C@H](Cc1ccccc1)NC(=O)CC(NC(=O)c1cccnc1)c1ccccc1)C(=O)[C@@]1(C)CO1` (some centres undefined), the 50% inhibitory concentration (IC50) was determined as 8700 nM in assay [2], 4730 nM in the assay with RPMI-8226 [3] and 340 nM on 26S proteasome. The inhibition in assay [1] came out at 85.8%.

These data come from ChEMBL document CHEMBL3259806, “Design, synthesis and biological evaluation of novel tripeptidyl epoxyketone derivatives constructed from β-amino acid as proteasome inhibitors” (Bioorg Med Chem, 2014).
